Measured values published in ChEMBL document CHEMBL1145867, “Muraymycins, novel peptidoglycan biosynthesis inhibitors: synthesis and SAR of their analogues” (2003).
Values after ≈ are worked out from the molar mass of the structure shown. Active and inactive are the calls of the source. The calls are words filed in the database; no cut-off is given here.

Tests used:
[1] = test system: Candida albicans; assay: In vitro antimicrobial activity against Candida albicans […] at 10.7 ug/ml soluble peptidoglycan; format: functional
[2] = test system: Enterococcus faecalis; assay: In vitro antimicrobial activity against Enterococcus faecalis GC 4555 at 10.7 ug/ml soluble peptidoglycan; format: functional
[3] = test system: Enterococcus faecalis; assay: In vitro antimicrobial activity against Enterococcus faecalis GC 842 at 10.7 ug/ml soluble peptidoglycan; format: functional
[4] = test system: Enterococcus faecalis; assay: In vitro antimicrobial activity against Enterococcus faecalis GC 2242 at 10.7 ug/ml soluble peptidoglycan; format: functional
[5] = The inhibitory activity of compound against MraY or MurG at 100 ug/mL; Inhibit
[6] = The inhibitory activity of compound against MraY or MurG at 12.5 ug/mL; No Inhibition
[7] = The inhibitory activity of compound against MraY or MurG at 25 ug/mL; No Inhibition
[8] = The inhibitory activity of compound against MraY or MurG at 50 ug/mL; Inhibit
[9] = The inhibitory activity of compound against MraY or MurG at 6.25 ug/mL; No Inhibition
[10] = test system: Staphylococcus sp.; assay: In vitro antimicrobial activity against CNS GC 4538 at 10.7 ug/ml soluble peptidoglycan; format: functional
[11] = test system: Staphylococcus aureus; assay: In vitro antimicrobial activity against Staphylococcus aureus GC 1131 at 10.7 ug/ml soluble peptidoglycan; format: functional
[12] = test system: Staphylococcus aureus; assay: In vitro antimicrobial activity against Staphylococcus aureus GC 2216 at 10.7 ug/ml soluble peptidoglycan; format: functional
[13] = test system: Staphylococcus aureus; assay: In vitro antimicrobial activity against Staphylococcus aureus GC 4536 at 10.7 ug/ml soluble peptidoglycan; format: functional
[14] = test system: Staphylococcus sp.; assay: In vitro antimicrobial activity against CNS GC 4547 at 10.7 ug/mL soluble peptidoglycan; format: functional
[15] = test system: Staphylococcus sp.; assay: In vitro antimicrobial activity against Coagulase-negative staphylococcus GC 4538 at 10.7 ug/ml soluble peptidoglycan; format: functional
[16] = test system: Bacteria; assay: In vitro antimicrobial activity against gram-negative organisms (10)
[17] = test system: Enterococcus faecalis; assay: In vitro antimicrobial activity against Enterococcus faecalis GC 2242; format: functional
Procedure, shortened: (§1)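 Broth microdilution per NCCLS guidance. Serial dilutions of each agent in microtiter plates are inoculated with each organism to 10⁵ CFU/mL and incubated 18–22 h at 35 C in ambient air. MIC is the lowest concentration giving complete growth inhibition, judged by the unaided eye.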

[18] = test system: Enterococcus faecalis; assay: In vitro antimicrobial activity against Enterococcus faecalis GC 4555; format: functional; procedure, shortened: as §1
[19] = test system: Enterococcus faecalis; assay: In vitro antimicrobial activity against Enterococcus faecalis GC 842; format: functional; procedure, shortened: as §1
[20] = test system: Bacteria; assay: In vitro antimicrobial activity against gram-negative organisms (10); format: functional; procedure, shortened: as §1
[21] = test system: Staphylococcus sp.; assay: In vitro antimicrobial activity against CNS GC 4538; format: functional; procedure, shortened: as §1
[22] = test system: Staphylococcus aureus; assay: In vitro antimicrobial activity against Staphylococcus aureus GC 1131; format: functional; procedure, shortened: as §1
[23] = test system: Staphylococcus aureus; assay: In vitro antimicrobial activity against Staphylococcus aureus GC 2216; format: functional; procedure, shortened: as §1
[24] = test system: Staphylococcus aureus; assay: In vitro antimicrobial activity against Staphylococcus aureus GC 4536; format: functional; procedure, shortened: as §1
[25] = test system: Staphylococcus sp.; assay: In vitro antimicrobial activity against CNS GC 4547; format: functional; procedure, shortened: as §1
[26] = test system: Staphylococcus sp.; assay: In vitro antimicrobial activity against Coagulase-negative staphylococcus GC 4538; format: functional; procedure, shortened: as §1
[27] = test system: Candida albicans; assay: In vitro antimicrobial activity against Candida albicans […] at 32 ug/ml soluble peptidoglycan; format: functional
[28] = test system: Enterococcus faecalis; assay: In vitro antimicrobial activity 10.7 ug/ml soluble peptidoglycan; format: functional
[29] = test system: Staphylococcus aureus; assay: In vitro antimicrobial activity against Staphylococcus aureus GC 4536 at 10.7 ug/mL soluble peptidoglycan; format: functional
[30] = test system: Staphylococcus sp.; assay: In vitro antimicrobial activity against CNS GC 4547 at 10.7 ug/ml soluble peptidoglycan; format: functional
[31] = test system: Candida albicans; assay: In vitro antimicrobial activity against Candida albicans GC 3066; format: functional; procedure, shortened: as §1
[32] = test system: Escherichia coli; assay: In vitro antimicrobial activity against Escherichia coli GC 2214; format: functional; procedure, shortened: as §1
[33] = test system: Escherichia coli; assay: In vitro antimicrobial activity against Escherichia coli GC 4559; format: functional; procedure, shortened: as §1
[34] = test system: Escherichia coli; assay: In vitro antimicrobial activity against Escherichia coli GC 4560; format: functional; procedure, shortened: as §1
[35] = test system: Enterobacter cloacae; assay: In vitro antimicrobial activity against Enterobacter cloacae GC 3783; format: functional; procedure, shortened: as §1
[36] = test system: Klebsiella pneumoniae; assay: In vitro antimicrobial activity against Klebsiella pneumoniae GC 4534; format: functional; procedure, shortened: as §1
[37] = test system: Pseudomonas aeruginosa; assay: In vitro antimicrobial activity against Pseudomonas aeruginosa GC 2214; format: functional; procedure, shortened: as §1
[38] = test system: Pseudomonas aeruginosa; assay: In vitro antimicrobial activity against Pseudomonas aeruginosa GC 4532; format: functional; procedure, shortened: as §1
[39] = test system: Staphylococcus sp.; assay: In vitro antimicrobial activity against Staphylococci; format: functional, staphyl ococcus species; procedure, shortened: as §1
[40] = test system: Staphylococcus aureus; assay: In vitro antimicrobial activity against Staphylococcu aureus GC 1131; format: functional
Procedure, shortened: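 Broth dilution per NCCLS recommendations. Serial dilutions in microtiter plates inoculated to 10⁵ CFU/mL, then incubated 18–22 h at 35 C in ambient air. MIC taken as the lowest concentration giving complete growth inhibition by unaided eye.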

[41] = test system: Staphylococcus aureus; assay: In vitro antimicrobial activity against Staphylococcu aureus GC 2216; format: functional; procedure, shortened: as §1
[42] = test system: Staphylococcus aureus; assay: In vitro antimicrobial activity against Staphylococcu aureus GC 4536; format: functional; procedure, shortened: as §1
[43] = test system: Escherichia coli; assay: In vitro antimicrobial activity against Escherichia coli GC 3226; format: functional; procedure, shortened: as §1
[44] = test system: Enterococcus sp.; assay: In vitro antimicrobial activity against Enterococci; format: functional; procedure, shortened: as §1
[45] = test system: Serratia marcescens; assay: In vitro antimicrobial activity against Serratia marcescens GC 4077; format: functional; procedure, shortened: as §1
[46] = test system: Serratia marcescens; assay: In vitro antimicrobial activity against In vitro antimicrobial activity against Serratia marcescens GC 4077
[47] = Staphylococcus sp., read-out: MIC

SMILES	MIC [2] [µg/mL]	MIC [3] [µg/mL]	Inhibitory activity [5]	Inhibitory activity [6]	Inhibitory activity [7]	Inhibitory activity [8]	Inhibitory activity [9]	MIC [10] [µg/mL]	MIC [11] [µg/mL]	MIC [12] [µg/mL]	MIC [15] [µg/mL]	MIC [16] [µg/mL]	MIC [17] [µg/mL]	MIC [18] [µg/mL]	MIC [19] [µg/mL]	MIC [20] [µg/mL]	MIC [21, 47] [µg/mL]	MIC [25] [µg/mL]	further results
COc1ccc(Cn2c(=O)ccn([C@@H]3OC([C@@H](O)[C@H](NCCCNC(=O)[C@H](N)C(O)C(C)C)C(=O)OC(C)(C)C)[C@@H](O[Si](C)(C)C(C)(C)C)[C@H]3O[Si](C)(C)C(C)(C)C)c2=O)cc1 (stereo not given in full)	128 (≈ 141 µM)	> 128	Inhibit	inactive	inactive	Inhibit	inactive	128 (≈ 141 µM)	128 (≈ 141 µM)	128 (≈ 141 µM)	128 (≈ 141 µM)	> 128	–	–	–	–	–	–	MIC [1]: 128 µg/mL (≈ 141 µM); MIC [4]: 128 µg/mL (≈ 141 µM); MIC [13]: 128 µg/mL (≈ 141 µM); MIC [14]: 8 µg/mL (≈ 8.81 µM)
COC1C(O)[C@@H](OC(C(NCCCNC(=O)[C@H](NC(=O)[C@@H](NC(=O)N[C@H](C(=O)O)C(C)C)C2CCN=C(N)N2)C(OC(=O)CCCCCCCCCCCN(O)C(=N)N)C(C)C)C(=O)O)[C@H]2O[C@@H](n3ccc(=O)[nH]c3=O)[C@H](O)[C@@H]2O)O[C@H]1CN (stereo not given in full)	–	–	–	–	–	–	–	–	–	–	–	–	32 (≈ 26.6 µM)	16 (≈ 13.3 µM)	4 (≈ 3.33 µM)	8 (≈ 6.66 µM)	1 (≈ 0.832 µM)	8 (≈ 6.66 µM)	MIC [22]: 4 µg/mL (≈ 3.33 µM); MIC [23]: 8 µg/mL (≈ 6.66 µM); MIC [24]: 4 µg/mL (≈ 3.33 µM); MIC [26]: 2 µg/mL (≈ 1.66 µM)
COc1ccc(Cn2c(=O)ccn([C@@H]3OC([C@@H](O)[C@H](NCCCNC(=O)[C@H](NC(=O)OCc4ccccc4)C(O)C(C)C)C(=O)OC(C)(C)C)[C@@H](O[Si](C)(C)C(C)(C)C)[C@H]3O[Si](C)(C)C(C)(C)C)c2=O)cc1 (stereo not given in full)	64 (≈ 61.4 µM)	64 (≈ 61.4 µM)	–	–	–	–	–	128 (≈ 123 µM)	128 (≈ 123 µM)	128 (≈ 123 µM)	128 (≈ 123 µM)	64 (≈ 61.4 µM)	–	–	–	–	–	–	MIC [27]: 32 µg/mL (≈ 30.7 µM); MIC [28]: 64 µg/mL (≈ 61.4 µM); MIC [29]: 128 µg/mL (≈ 123 µM); MIC [30]: 128 µg/mL (≈ 123 µM)
COc1ccc(Cn2c(=O)ccn([C@@H]3OC([C@H](O)[C@H](NCCCNC(=O)[C@@H](C)N)C(=O)OC(C)(C)C)[C@@H](O[Si](C)(C)C(C)(C)C)[C@H]3O[Si](C)(C)C(C)(C)C)c2=O)cc1 (stereo not given in full)	–	–	Inhibit	inactive	inactive	Inhibit	inactive	–	–	–	–	–	4 (≈ 4.7 µM)	8 (≈ 9.41 µM)	4 (≈ 4.7 µM)	64 (≈ 75.3 µM)	4 (≈ 4.7 µM)	4 (≈ 4.7 µM)	MIC [31]: 128 µg/mL (≈ 151 µM); MIC [32]: 128 µg/mL (≈ 151 µM); MIC [33]: 128 µg/mL (≈ 151 µM); MIC [34]: 128 µg/mL (≈ 151 µM); MIC [35]: 128 µg/mL (≈ 151 µM); MIC [36]: 128 µg/mL (≈ 151 µM); MIC [37]: 128 µg/mL (≈ 151 µM); MIC [38]: 128 µg/mL (≈ 151 µM); MIC [39]: 4 µg/mL (≈ 4.7 µM); MIC [21]: 8 µg/mL (≈ 9.41 µM); MIC [40]: 4 µg/mL (≈ 4.7 µM); MIC [41]: 8 µg/mL (≈ 9.41 µM); MIC [42]: 4 µg/mL (≈ 4.7 µM); MIC [43]: 128 µg/mL (≈ 151 µM); MIC [44]: 4 µg/mL (≈ 4.7 µM); MIC [45]: 128 µg/mL (≈ 151 µM); MIC [46]: 128 µg/mL (≈ 151 µM)
